# Test results as given in ChEMBL document CHEMBL4393722, “Development of the "hidden" multifunctional agents for Alzheimer's disease” (Eur J Med Chem, 2019).
# Active and inactive are the calls of the source. No cut-off for these calls is given here.
# Experiments:
# [1] = AUC (0 to infinity) in Sprague-Dawley rat blood dialysis at 25 mg/kg, iv by HPLC analysis; type: ADME, organism-based; set-up: dose 25 mg/kg, route intravenous, time infinity; details: blood dialysate
# Method in brief: (§1)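 Male Sprague–Dawley rats were given a single intravenous dose of 25 mg/kg. Drug levels were followed by microdialysis of blood and brain, alongside plasma. AUC0–t, AUC0–∞, MRT and CLz were derived from the concentration–time curves, n=6, reported as mean ± SD.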
# [2] = MRT in Sprague-Dawley rat brain at 25 mg/kg, iv by HPLC analysis; type: ADME, organism-based; method in brief: as §1
# [3] = MRT in Sprague-Dawley rat blood dialysis at 25 mg/kg, iv by HPLC analysis; type: ADME, organism-based; details: blood dialysate; method in brief: as §1
# [4] = tested on: Mus musculus; assay: Cognition enhancement in aluminium trichloride-induced amnesia mouse model assessed as total swimming time at 0.5 mg/kg administered via gastric gavage for 30 days by SMG-2 programmable water maze test (reference value: 115 +/- 19 secs); type: functional
# [5] = organism: Danio rerio; assay: Cognition enhancement in aluminium chloride-induced Alzheimer's disease zebra fish model assessed as Response efficiency at 5 uM treated from 3 dpf to 5 dpf relative to control; type: functional
# Method in brief: (§2)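 Zebrafish larvae were exposed to 150 µM AlCl₃ from 3 to 5 dpf and co-treated with compound at 1, 5 or 25 µM over the same window, 30 fish per group. DRR and RE values were calculated from the average swimming speed of treated fish.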
# [6] = organism: Danio rerio; assay: Cognition enhancement in aluminium chloride-induced Alzheimer's disease zebra fish model assessed as Response efficiency at 1 uM treated from 3 dpf to 5 dpf relative to control; type: functional; method in brief: as §2
# [7] = tested on: Mus musculus; assay: Cognition enhancement in scopolamine-induced amnesia mouse model assessed as escape latency at 25 mg/kg, iv administered once daily for 18 days measured after 50 mins at 5th day of training session by Morris water maze test (reference value: 63.2+/-21.1 secs); type: functional
# [8] = tested on: Mus musculus; assay: Cognition enhancement in aluminium trichloride-induced amnesia mouse model assessed as total swimming time at 8 mg/kg administered via gastric gavage for 30 days by SMG-2 programmable water maze test (reference value: 115 +/- 19 secs); type: functional
# [9] = organism: Danio rerio; assay: Cognition enhancement in aluminium chloride-induced Alzheimer's disease zebra fish model assessed as Dyskinesia recovery rate at 5 uM treated from 3 dpf to 5 dpf relative to control; type: functional; method in brief: as §2
# [10] = tested on: Mus musculus; assay: Cognition enhancement in scopolamine-induced amnesia mouse model assessed as total swimming distance at 25 mg/kg, iv administered once daily for 18 days measured after 50 mins at 5th day of training session by Morris water maze test (reference value: 785+/-351 cm); type: functional
# [11] = tested on: Mus musculus; assay: Cognition enhancement in aluminium trichloride-induced amnesia mouse model assessed as error times at 2 mg/kg administered via gastric gavage for 30 days by SMG-2 programmable water maze test (reference value: 20.7 +/- 4.8 secs); type: functional
# [12] = Stability of compound in human liver microsomes measured up to 60 mins by HPLC analysis; type: ADME, Microsome; details: 1 h
# Method in brief: (§3)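 The compound was incubated separately in human plasma, human liver microsomes, simulated gastric fluid and simulated intestinal fluid. Remaining compound was quantified by HPLC at 5, 15, 30, 45 and 60 min.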
# [13] = target: Amyloid-beta precursor protein (Homo sapiens) (UniProt P05067); assay: Inhibition of HFIP-pretreated amyloid beta (1 to 42) (unknown origin) self-aggregation at 20 uM after 72 hrs by uranyl acetate staining based transmission electron microscopy
# Method in brief: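 Aβ1-42 was incubated alone or with compound for 72 h at 37 °C. Fibril formation was then examined by transmission electron microscopy, with curcumin as positive control.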
# [14] = Stability of compound in human plasma measured up to 60 mins by HPLC analysis; type: ADME, cell-free; details: 1 h; method in brief: as §3
# [15] = tested on: Mus musculus; assay: Cognition enhancement in aluminium trichloride-induced amnesia mouse model assessed as error times at 8 mg/kg administered via gastric gavage for 30 days by SMG-2 programmable water maze test (reference value: 20.7 +/- 4.8 secs); type: functional
# [16] = target: Amyloid-beta precursor protein (Homo sapiens) (UniProt P05067); assay: Inhibition of HFIP-pretreated amyloid beta (1 to 42) (unknown origin) self- aggregation at 20 uM after 72 hrs by thioflavin-T fluorescence assay relative to control
# [17] = tested on: MCF7; assay: Cytotoxicity against human MCF7 cells assessed as reduction in cell viability incubated for 24 hrs by MTT assay; type: cell-based; details: MCF7, 24 h
# [18] = organism: Danio rerio; assay: Cognition enhancement in aluminium chloride-induced Alzheimer's disease zebra fish model assessed as Dyskinesia recovery rate at 1 uM treated from 3 dpf to 5 dpf relative to control; type: functional; method in brief: as §2
# [19] = Ratio of drug level in Sprague-Dawley rat brain to plasma at 25 mg/kg, iv by HPLC analysis; type: ADME, organism-based; details: read-out: BPR
# Method in brief: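 Male Sprague–Dawley rats received 25 mg/kg intravenously, with blood and brain sampled by microdialysis. The brain/plasma exposure ratio was calculated from AUC0–∞ measured in brain and plasma dialysates.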
# [20] = Metal chelating activity assessed as compound-Cu2+ complex formation by measuring decrease in absorption with spectral shift to red end at 25 uM incubated for 5 mins in presence of 25 uM CuCl2 by UV-visible spectrophotometry
# [21] = AUC (0 to infinity) in Sprague-Dawley rat plasma at 25 mg/kg, iv by HPLC analysis; type: ADME, organism-based; set-up: dose 25 mg/kg, time infinity, route intravenous; method in brief: as §1
# [22] = organism: Danio rerio; assay: Cognition enhancement in aluminium chloride-induced Alzheimer's disease zebra fish model assessed as Response efficiency at 25 uM treated from 3 dpf to 5 dpf relative to control; type: functional; method in brief: as §2
# [23] = AUC (0 to t) in Sprague-Dawley rat plasma at 25 mg/kg, iv by HPLC analysis; type: ADME, organism-based; method in brief: as §1
# [24] = target: Voltage-gated inwardly rectifying potassium channel KCNH2 (Homo sapiens, UniProt Q12809); assay: Inhibition of human ERG expressed in CHO cells incubated for 1 min at -80 mV holding potential by manual patch clamp assay; type: cell-based
# [25] = target: Amyloid-beta precursor protein (Homo sapiens) (UniProt P05067); assay: Inhibition of HFIP-pretreated amyloid beta (1 to 42) (unknown origin) self-aggregation at 20 uM after 48 hrs by thioflavin-T fluorescence assay
# [26] = tested on: A549; assay: Cytotoxicity against human A549 cells assessed as reduction in cell viability incubated for 24 hrs by MTT assay; type: cell-based; details: A549, 24 h
# [27] = organism: Danio rerio; assay: Cognition enhancement in aluminium chloride-induced Alzheimer's disease zebra fish model assessed as Dyskinesia recovery rate at 25 uM treated from 3 dpf to 5 dpf relative to control; type: functional; method in brief: as §2
# [28] = Apparent clearance in Sprague-Dawley rat plasma at 25 mg/kg, iv by HPLC analysis; type: ADME, organism-based; details: read-out: CL(app); method in brief: as §1
# [29] = AUC (0 to infinity) in Sprague-Dawley rat brain at 25 mg/kg, iv by HPLC analysis; type: ADME, organism-based; set-up: dose 25 mg/kg, route intravenous, time infinity; method in brief: as §1
# [30] = AUC (0 to t) in Sprague-Dawley rat brain at 25 mg/kg, iv by HPLC analysis; type: ADME, organism-based; method in brief: as §1
# [31] = Stability of the compound in simulated intestinal fluid measured up to 60 mins by HPLC analysis; type: ADME; details: simulated gi fluid, 1 h; method in brief: as §3
# [32] = target: Amyloid-beta precursor protein (Homo sapiens) (UniProt P05067); assay: Inhibition of HFIP-pretreated amyloid beta (1 to 42) (unknown origin) self-aggregation at 20 uM after 24 hrs by thioflavin-T fluorescence assay relative to control
# [33] = Apparent clearance in Sprague-Dawley rat blood dialysis at 25 mg/kg, iv by HPLC analysis; type: ADME, organism-based; details: blood dialysate, read-out: CL(app); method in brief: as §1
# [34] = tested on: Mus musculus; assay: Cognition enhancement in aluminium trichloride-induced amnesia mouse model assessed as error times at 0.5 mg/kg administered via gastric gavage for 30 days by SMG-2 programmable water maze test (reference value: 20.7 +/- 4.8 secs); type: functional
# [35] = Metal chelating activity assessed as compound-Fe2+ complex formation at 25 uM incubated for 5 mins in presence of 25 uM FeSO4 by UV-visible spectrophotometry
# [36] = AUC (0 to t) in Sprague-Dawley rat blood dialysis at 25 mg/kg, iv by HPLC analysis; type: ADME, organism-based; details: blood dialysate; method in brief: as §1
# [37] = MRT in Sprague-Dawley rat plasma at 25 mg/kg, iv by HPLC analysis; type: ADME, organism-based; method in brief: as §1
# [38] = organism: Danio rerio; assay: Cognition enhancement in aluminium chloride-induced Alzheimer's disease zebra fish model assessed as Dyskinesia recovery rate treated from 3 dpf to 5 dpf; type: functional, organism-based; method in brief: as §2
# [39] = Stability of the compound in simulated gastric fluid measured up to 60 mins by HPLC analysis; type: ADME; details: simulated gi fluid, 1 h; method in brief: as §3
# [40] = tested on: N2a; assay: Cytotoxicity against mouse Neuro2a cells assessed as reduction in cell viability incubated for 24 hrs by MTT assay; type: cell-based
# [41] = organism: Danio rerio; assay: Cognition enhancement in aluminium chloride-induced Alzheimer's disease zebra fish model assessed as Response efficiency at 250 uM treated from 3 dpf to 5 dpf relative to control; type: functional
# Method in brief: (§4)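 Zebrafish larvae were exposed to 150 µM AlCl₃ from 3 to 5 dpf, with the test drug co-administered over the same 3–5 dpf window. There were 30 fish per group. Dyskinesia recovery rate (DRR) and response efficiency (RE) were both calculated from the average swimming speed of drug-treated fish, with p values reported.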
# [42] = organism: Danio rerio; assay: Cognition enhancement in aluminium chloride-induced Alzheimer's disease zebra fish model assessed as Dyskinesia recovery rate at 10 uM treated from 3 dpf to 5 dpf relative to control; type: functional; method in brief: as §4
# [43] = organism: Danio rerio; assay: Cognition enhancement in aluminium chloride-induced Alzheimer's disease zebra fish model assessed as Response efficiency at 50 uM treated from 3 dpf to 5 dpf relative to control; type: functional; method in brief: as §4
# [44] = tested on: Mus musculus; assay: Cognition enhancement in aluminium trichloride-induced amnesia mouse model assessed as total swimming time at 2 mg/kg administered via gastric gavage for 30 days by SMG-2 programmable water maze test; type: functional, organism-based
# [45] = organism: Danio rerio; assay: Cognition enhancement in aluminium chloride-induced Alzheimer's disease zebra fish model assessed as Dyskinesia recovery rate at 250 uM treated from 3 dpf to 5 dpf relative to control; type: functional; method in brief: as §4
# [46] = organism: Danio rerio; assay: Cognition enhancement in aluminium chloride-induced Alzheimer's disease zebra fish model assessed as Response efficiency at 10 uM treated from 3 dpf to 5 dpf relative to control; type: functional; method in brief: as §4
# [47] = tested on: Mus musculus; assay: Cognition enhancement in aluminium trichloride-induced amnesia mouse model assessed as error times at 2 mg/kg administered via gastric gavage for 30 days by SMG-2 programmable water maze test; type: functional, organism-based
# [48] = organism: Danio rerio; assay: Cognition enhancement in aluminium chloride-induced Alzheimer's disease zebra fish model assessed as Dyskinesia recovery rate at 50 uM treated from 3 dpf to 5 dpf relative to control; type: functional; method in brief: as §4
# Sequence of Amyloid-beta precursor protein (Homo sapiens) (P05067 whole entry): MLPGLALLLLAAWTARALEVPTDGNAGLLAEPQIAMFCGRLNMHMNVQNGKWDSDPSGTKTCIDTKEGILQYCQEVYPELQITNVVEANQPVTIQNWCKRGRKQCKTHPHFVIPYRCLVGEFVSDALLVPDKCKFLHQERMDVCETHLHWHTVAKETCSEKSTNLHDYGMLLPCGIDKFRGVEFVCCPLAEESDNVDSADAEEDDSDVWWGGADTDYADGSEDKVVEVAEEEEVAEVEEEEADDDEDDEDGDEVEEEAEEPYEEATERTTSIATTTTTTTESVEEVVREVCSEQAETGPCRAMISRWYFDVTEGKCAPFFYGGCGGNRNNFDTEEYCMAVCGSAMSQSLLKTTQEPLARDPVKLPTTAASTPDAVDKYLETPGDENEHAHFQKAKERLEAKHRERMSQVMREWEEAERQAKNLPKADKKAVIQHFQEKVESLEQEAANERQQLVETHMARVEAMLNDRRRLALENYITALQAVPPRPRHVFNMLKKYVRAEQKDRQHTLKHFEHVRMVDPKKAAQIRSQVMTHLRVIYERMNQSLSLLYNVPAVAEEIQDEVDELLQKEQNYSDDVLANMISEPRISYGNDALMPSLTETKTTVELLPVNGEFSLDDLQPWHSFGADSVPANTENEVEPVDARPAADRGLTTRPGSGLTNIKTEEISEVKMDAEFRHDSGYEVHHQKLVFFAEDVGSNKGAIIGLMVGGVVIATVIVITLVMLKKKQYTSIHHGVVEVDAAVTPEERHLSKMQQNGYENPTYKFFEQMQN
# Sequence of Voltage-gated inwardly rectifying potassium channel KCNH2 (Q12809 whole entry): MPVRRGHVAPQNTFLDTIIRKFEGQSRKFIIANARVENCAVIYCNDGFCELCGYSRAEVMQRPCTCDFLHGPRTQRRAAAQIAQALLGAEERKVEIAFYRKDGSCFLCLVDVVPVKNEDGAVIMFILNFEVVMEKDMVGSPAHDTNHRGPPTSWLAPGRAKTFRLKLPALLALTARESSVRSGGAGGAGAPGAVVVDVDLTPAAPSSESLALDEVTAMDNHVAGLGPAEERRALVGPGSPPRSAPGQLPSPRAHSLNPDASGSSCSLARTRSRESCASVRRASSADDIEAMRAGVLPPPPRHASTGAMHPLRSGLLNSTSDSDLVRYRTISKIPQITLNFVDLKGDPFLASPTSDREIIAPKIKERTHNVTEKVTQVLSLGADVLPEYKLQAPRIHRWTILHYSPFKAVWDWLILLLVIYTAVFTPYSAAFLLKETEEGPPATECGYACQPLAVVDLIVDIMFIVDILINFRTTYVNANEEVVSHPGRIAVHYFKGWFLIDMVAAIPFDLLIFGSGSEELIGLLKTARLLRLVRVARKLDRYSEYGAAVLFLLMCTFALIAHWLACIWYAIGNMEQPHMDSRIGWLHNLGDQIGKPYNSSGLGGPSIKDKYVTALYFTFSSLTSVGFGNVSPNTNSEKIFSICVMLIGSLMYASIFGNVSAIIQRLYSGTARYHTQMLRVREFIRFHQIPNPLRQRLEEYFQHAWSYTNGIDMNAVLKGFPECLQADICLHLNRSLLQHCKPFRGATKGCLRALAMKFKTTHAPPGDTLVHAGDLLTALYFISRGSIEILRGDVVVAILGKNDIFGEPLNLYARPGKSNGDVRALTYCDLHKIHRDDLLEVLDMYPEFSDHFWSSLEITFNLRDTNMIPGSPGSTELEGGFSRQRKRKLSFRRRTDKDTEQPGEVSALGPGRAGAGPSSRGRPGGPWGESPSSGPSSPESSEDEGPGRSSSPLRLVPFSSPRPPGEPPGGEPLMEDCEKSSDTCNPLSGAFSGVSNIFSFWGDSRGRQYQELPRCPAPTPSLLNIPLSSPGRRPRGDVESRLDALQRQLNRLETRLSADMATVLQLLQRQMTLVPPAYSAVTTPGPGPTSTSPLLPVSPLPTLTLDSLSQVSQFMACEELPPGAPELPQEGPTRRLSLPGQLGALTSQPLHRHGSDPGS
smiles,measurement,setting,value
CCN(C)C(=O)Oc1cc(C(C)N(C)C)cc2cccnc12 (centres undefined),AUC(0-inf),[1],2450 ng·h/mL
same,MRT,[2],0.947 h
same,MRT,[3],1.16 h
same,Time,[4],73 s
same,Activity,[5],161.4%
same,Activity,[6],112.4%
same,Time,[7],43.8 s
same,Time,[8],79 s
same,Activity,[9],99.3%
same,Activity,[10],520 cm
same,Time,[11],18.1 s
same,Stability,[12],Stable
same,inhibition,[13],Active
same,Stability,[14],Stable
same,Time,[15],16.8 s
same,inhibition,[16],66.1%
same,IC50,[17],> 20 µM
same,Activity,[18],70.8%
same,Kp,[19],0.524
same,Activity,[20],inactive
same,AUC(0-inf),[21],7460 ng·h/mL
same,Activity,[22],70.2%
same,AUC(0-t),[23],7410 ng·h/mL
same,IC50,[24],> 30 µM
same,inhibition,[25],55.9%
same,IC50,[26],> 20 µM
same,Activity,[27],121%
same,clearance,[28],62 mL/min/kg
same,AUC(0-inf),[29],1270 ng·h/mL
same,AUC(0-t),[30],1260 ng·h/mL
same,Stability,[31],Stable
same,inhibition,[32],31.3%
same,clearance,[33],190 mL/min/kg
same,Time,[34],15.1 s
same,Activity,[35],inactive
same,AUC(0-t),[36],2430 ng·h/mL
same,MRT,[37],1.53 h
same,Activity,[38],Dose-dependent effect
same,Stability,[39],Stable
same,IC50,[40],> 20 µM
CCN(C)C(=O)Oc1cccc([C@H](C)N(C)C)c1 [RIVASTIGMINE],Activity,[41],175.1%
same,Activity,[42],53.4%
same,Activity,[43],86.6%
same,Activity,[44],inactive
same,Activity,[45],58.6%
same,Activity,[46],126.3%
same,Activity,[47],inactive
same,Activity,[48],64%
COc1cc(/C=C/C(=O)CC(=O)/C=C/c2ccc(O)c(OC)c2)ccc1O,inhibition,[13],Active
